Test results as given in ChEMBL document CHEMBL2040794, “Synthesis and structure-activity analysis of new phosphonium salts with potent activity against African trypanosomes” (J Med Chem, 2012).

Legend:
[1] = tested on: Trypanosoma brucei rhodesiense; assay: Antitrypanosomal activity against Trypanosoma brucei rhodesiense STIB900 infected in rat L6 cells after 72 hrs by alamar blue assay; type: functional, organism-based; settings: Trypanosoma brucei, STIB900, 72 h
[2] = Selectivity index, ratio of EC50 for rat L6 cells to EC50 for Trypanosoma brucei rhodesiense STIB900; type: toxicity, cell-based; settings: L6 cells, read-out: Ratio EC50
Outline: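 Ratio of EC₅₀ in L6 cells to EC₅₀ against T. b. rhodesiense STIB900, both from Alamar blue assays.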

[3] = tested on: Trypanosoma brucei brucei; assay: Antitrypanosomal activity against wild type Trypanosoma brucei brucei Lister 427 after 3 days by alamar blue assay; type: functional, organism-based
Outline: (§1)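 Bloodstream-form T. b. brucei (wild-type s427; TbAT1-KO, made from s427 by TbAT1 deletion; B48, selected from TbAT1-KO in vitro on pentamidine, lacking functional HAPT1). Cells were exposed to compound for 48 h, then resazurin (Alamar blue) was added for a further 24 h. A single fluorescence reading gave EC50.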

[4] = Cytotoxicity against human HEK cells after 3 days by alamar blue assay; type: cell-based, HEK293
Outline: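 Human embryonic kidney cells tested by resazurin (Alamar blue) assay: 48 h with compound, then 24 h more after dye addition, single reading; EC₅₀ derived.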

L6 = assay: Cytotoxicity against rat L6 cells after 72 hrs by alamar blue assay; type: cell-based; settings: Rattus norvegicus, L6, 72 h
[5] = tested on: Trypanosoma brucei brucei; assay: Resistance factor, ratio of EC50 for diminazene-, pentamidine-, and melaminophenyl arsenical-resistant HAPT1-deficient Trypanosoma brucei brucei B48 to EC50 for wild type Trypanosoma brucei brucei Lister 427; type: functional
Outline: (§2)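 Resistance factor is the EC50 in the resistant line (TbAT1-KO or B48) divided by the EC50 in wild-type s427. […] Resistant and wild-type EC50s were compared by Student t-test.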

[6] = tested on: Trypanosoma brucei brucei; assay: Antitrypanosomal activity against diminazene aceturate-resistant TbAT1 gene-deficient Trypanosoma brucei brucei AT1-KO after 3 days by alamar blue assay; type: functional, organism-based; settings: Trypanosoma brucei, AT1-KO, 72 h; outline: as §1
[7] = Selectivity index, ratio of EC50 for human HEK cells to EC50 for wild type Trypanosoma brucei brucei Lister 427; type: toxicity, cell-based, HEK293; settings: for selectivity ratio: HEK cells, read-out: Ratio EC50
Outline: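 Ratio of EC₅₀ in HEK cells to EC₅₀ in wild-type T. b. brucei s427, both from resazurin assays.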

[8] = tested on: Trypanosoma brucei brucei; assay: Resistance factor, ratio of EC50 for diminazene aceturate-resistant TbAT1 gene-deficient Trypanosoma brucei brucei AT1-KO to EC50 for wild type Trypanosoma brucei brucei Lister 427; type: functional; outline: as §2
[9] = tested on: Trypanosoma brucei brucei; assay: Antitrypanosomal activity against diminazene-, pentamidine-, and melaminophenyl arsenical-resistant HAPT1-deficient Trypanosoma brucei brucei B48 after 3 days by alamar blue assay; type: functional, organism-based; settings: Trypanosoma brucei, B48, 72 h; outline: as §1
[10] = Trypanosoma brucei, Lister 427, 72 h

SMILES	EC50 [1]	selectivity ratio [2]	EC50 [3, 10]	EC50 ([4]; Homo sapiens, HEK293, 72 h)	EC50 (L6)	Ratio EC50 [5]	EC50 [6]	selectivity ratio [7]	Ratio EC50 [8]	EC50 [9]	EC50 [3]	EC50 ([4]; hek293)	Ratio EC50 ([7]; hek293)
COc1ccccc1[P+](Cc1ccc(C(=O)c2ccc(C[P+](c3ccccc3)(c3ccccc3OC)c3ccccc3OC)cc2)cc1)(c1ccccc1)c1ccccc1OC.[Br-].[Br-]	0.23 µM	28	0.24 µM	107 µM	6.4 µM	0.8	0.32 µM	438	1.3	0.19 µM	–	–	–
CCC[P+](Cc1ccc(Oc2ccc(C[P+](CCC)(c3ccccc3)c3ccccc3)cc2)cc1)(c1ccccc1)c1ccccc1.[Br-].[Br-]	0.567 µM	5	0.25 µM	233 µM	2.9 µM	1.2	0.28 µM	914	1.1	0.3 µM	–	–	–
[Br-].[Br-].c1ccc2c([P+](Cc3ccc(Oc4ccc(C[P+](c5cccc6ccccc56)(c5cccc6ccccc56)c5cccc6ccccc56)cc4)cc3)(c3cccc4ccccc34)c3cccc4ccccc34)cccc2c1	0.384 µM	9	0.16 µM	114 µM	3.45 µM	0.8	0.14 µM	722	0.9	0.128 µM	–	–	–
CCCCCC[P+](CCCCCC)(CCCCCC)Cc1ccc(C(=O)c2ccccc2)cc1.[Br-]	0.103 µM	15	0.011 µM	13.4 µM	1.61 µM	1.9	0.008 µM	1200	0.7	0.022 µM	–	–	–
Cc1ccc([P+](CCc2ccc(CCc3ccc(CC[P+](c4ccc(C)cc4)(c4ccc(C)cc4)c4ccc(C)cc4)cc3)cc2)(c2ccc(C)cc2)c2ccc(C)cc2)cc1.[Cl-].[Cl-]	0.027 µM	40.3	0.125 µM	12.8 µM	1.09 µM	0.7	0.094 µM	103	0.8	0.089 µM	–	–	–
Cc1ccc([P+](Cc2ccc(CCCc3ccc(C[P+](c4ccc(C)cc4)(c4ccc(C)cc4)c4ccc(C)cc4)cc3)cc2)(c2ccc(C)cc2)c2ccc(C)cc2)cc1.[Br-].[Br-]	0.081 µM	22	–	–	1.8 µM	1.8	0.049 µM	–	1.7	0.053 µM	0.029 µM	25.8 µM	897
Cc1ccc([P+](Cc2ccc(S(=O)(=O)c3ccc(C[P+](c4ccc(C)cc4)(c4ccc(C)cc4)c4ccc(C)cc4)cc3)cc2)(c2ccc(C)cc2)c2ccc(C)cc2)cc1.[Br-].[Br-]	0.173 µM	127	0.23 µM	> 300 µM	22 µM	1.2	0.253 µM	> 1300	1.1	0.27 µM	–	–	–
O=C(c1ccc(C[P+](c2cccs2)(c2cccs2)c2cccs2)cc1)c1ccc(C[P+](c2cccs2)(c2cccs2)c2cccs2)cc1.[Br-].[Br-]	0.29 µM	58	0.33 µM	260 µM	16.6 µM	1	0.52 µM	785	1.6	0.33 µM	–	–	–
O=C(c1ccc(C[P+](c2ccccc2)(C2CCCCC2)C2CCCCC2)cc1)c1ccc(C[P+](c2ccccc2)(C2CCCCC2)C2CCCCC2)cc1.[Br-].[Br-]	0.32 µM	72	0.24 µM	> 300 µM	22.9 µM	1.2	0.26 µM	> 1270	1.1	0.29 µM	–	–	–
Fc1c(F)c(F)c([P+](Cc2ccc(Oc3ccc(C[P+](c4ccccc4)(c4ccccc4)c4c(F)c(F)c(F)c(F)c4F)cc3)cc2)(c2ccccc2)c2ccccc2)c(F)c1F.[Br-].[Br-]	12.8 µM	–	23.2 µM	> 300 µM	5.35 µM	0.3	9.9 µM	> 10	0.4	6.68 µM	–	–	–
CC[P+](CC)(CC)Cc1ccc(Oc2ccc(C[P+](CC)(CC)CC)cc2)cc1.[Br-].[Br-]	31.9 µM	–	36.5 µM	> 300 µM	102 µM	1	34.9 µM	> 8	1	36.6 µM	–	–	–
CC[P+](CC)(CC)Cc1ccc(Cc2ccc(C[P+](CC)(CC)CC)cc2)cc1.[Br-].[Br-]	18.7 µM	–	21.5 µM	> 300 µM	48.3 µM	0.9	18.5 µM	> 14	0.9	19.3 µM	–	–	–
CC(C)C[P+](Cc1ccc(Oc2ccc(C[P+](CC(C)C)(CC(C)C)CC(C)C)cc2)cc1)(CC(C)C)CC(C)C.[Br-].[Br-]	1.62 µM	–	0.59 µM	> 300 µM	51.1 µM	1.8	0.8 µM	> 507	1.3	1.06 µM	–	–	–
FC(F)(F)c1ccc([P+](Cc2ccc(Cc3ccc(C[P+](c4ccc(C(F)(F)F)cc4)(c4ccc(C(F)(F)F)cc4)c4ccc(C(F)(F)F)cc4)cc3)cc2)(c2ccc(C(F)(F)F)cc2)c2ccc(C(F)(F)F)cc2)cc1.[Br-].[Br-]	1.72 µM	–	0.23 µM	77.1 µM	7.52 µM	1.2	0.37 µM	338	1.6	0.28 µM	–	–	–
FC(F)(F)c1ccc([P+](Cc2ccc(Oc3ccc(C[P+](c4ccc(C(F)(F)F)cc4)(c4ccc(C(F)(F)F)cc4)c4ccc(C(F)(F)F)cc4)cc3)cc2)(c2ccc(C(F)(F)F)cc2)c2ccc(C(F)(F)F)cc2)cc1.[Br-].[Br-]	5.26 µM	–	0.24 µM	174 µM	9.93 µM	1.2	0.32 µM	723	1.3	0.28 µM	–	–	–
C[P+](C)(Cc1ccc(C(=O)c2ccccc2)cc1)c1ccccc1.[Br-]	16.9 µM	–	42.7 µM	> 300 µM	> 241 µM	1.1	46.6 µM	> 7	1.1	45.8 µM	–	–	–
C[P+](C)(Cc1ccc(Oc2ccc(C[P+](C)(C)c3ccccc3)cc2)cc1)c1ccccc1.[Br-].[Br-]	3.83 µM	–	7.22 µM	> 300 µM	84.5 µM	0.9	6.52 µM	> 40	0.9	6.15 µM	–	–	–
C[P+](C)(Cc1ccc(Cc2ccc(C[P+](C)(C)c3ccccc3)cc2)cc1)c1ccccc1.[Br-].[Br-]	2.59 µM	–	5.45 µM	> 300 µM	> 142 µM	0.7	4.6 µM	> 55	0.8	3.84 µM	–	–	–
CC(C)C[P+](Cc1ccc(C(=O)c2ccccc2)cc1)(CC(C)C)CC(C)C.[Br-]	4.48 µM	–	5.9 µM	> 300 µM	> 209 µM	1.1	6.1 µM	> 50	1	6.28 µM	–	–	–
O=C(c1ccc(C[P+](c2ccc(C(F)(F)F)cc2)(c2ccc(C(F)(F)F)cc2)c2ccc(C(F)(F)F)cc2)cc1)c1ccc(C[P+](c2ccc(C(F)(F)F)cc2)(c2ccc(C(F)(F)F)cc2)c2ccc(C(F)(F)F)cc2)cc1.[Br-].[Br-]	16.4 µM	–	5.05 µM	> 300 µM	25 µM	0.5	8.51 µM	> 60	1.7	2.73 µM	–	–	–
CC[P+](CC)(Cc1ccc(C(=O)c2ccc(C[P+](CC)(CC)c3ccccc3)cc2)cc1)c1ccccc1.[Br-].[Br-]	2.9 µM	–	8.59 µM	> 300 µM	> 128 µM	1.8	17.8 µM	> 35	2.1	15.2 µM	–	–	–
